Test results as given in ChEMBL document CHEMBL4308858 (Eur J Med Chem, 2018).
Calls of active or inactive are those of the source. No cut-off for these calls is given here.

Experiments:
[1] = target: T1, Anoctamin-1 (Homo sapiens, UniProt Q5XXA6); experiment: Inhibition of YFP-fused ANO1 (unknown origin) expressed in FRT cells after 20 mins by fluorescence quenching method; assay type: cell-based
T1 sequence (Q5XXA6 whole entry): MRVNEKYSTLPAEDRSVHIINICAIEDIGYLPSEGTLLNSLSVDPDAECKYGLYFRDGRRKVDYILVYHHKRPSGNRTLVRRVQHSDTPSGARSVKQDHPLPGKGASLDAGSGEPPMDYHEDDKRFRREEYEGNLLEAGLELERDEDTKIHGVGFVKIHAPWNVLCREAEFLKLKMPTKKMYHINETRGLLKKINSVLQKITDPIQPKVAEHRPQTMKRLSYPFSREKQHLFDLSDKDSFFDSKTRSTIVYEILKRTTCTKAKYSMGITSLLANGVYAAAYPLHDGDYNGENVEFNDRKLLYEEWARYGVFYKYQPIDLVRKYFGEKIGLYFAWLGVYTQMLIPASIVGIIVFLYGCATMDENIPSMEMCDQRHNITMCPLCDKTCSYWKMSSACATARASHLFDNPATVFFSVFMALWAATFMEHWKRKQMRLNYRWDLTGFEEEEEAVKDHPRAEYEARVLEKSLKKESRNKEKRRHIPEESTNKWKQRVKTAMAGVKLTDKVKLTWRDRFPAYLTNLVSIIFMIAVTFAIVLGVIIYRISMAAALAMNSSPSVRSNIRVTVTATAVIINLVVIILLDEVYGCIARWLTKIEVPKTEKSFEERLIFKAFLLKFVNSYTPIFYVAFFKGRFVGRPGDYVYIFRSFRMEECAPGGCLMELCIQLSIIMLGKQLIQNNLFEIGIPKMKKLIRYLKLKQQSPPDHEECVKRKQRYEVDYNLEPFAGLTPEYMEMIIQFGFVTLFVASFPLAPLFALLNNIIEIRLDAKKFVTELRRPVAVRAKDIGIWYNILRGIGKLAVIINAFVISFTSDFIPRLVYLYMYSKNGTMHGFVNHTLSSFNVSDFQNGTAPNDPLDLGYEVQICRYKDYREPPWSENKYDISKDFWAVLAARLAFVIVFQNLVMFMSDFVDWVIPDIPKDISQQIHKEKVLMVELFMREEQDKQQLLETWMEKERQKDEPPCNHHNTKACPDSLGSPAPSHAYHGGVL

[2] = target: T2, Anoctamin-2 (Homo sapiens, UniProt Q9NQ90); experiment: Inhibition of YFP-fused ANO2 (unknown origin) expressed in FRT cells after 20 mins by fluorescence quenching method; assay type: cell-based
T2 sequence (Q9NQ90 whole entry): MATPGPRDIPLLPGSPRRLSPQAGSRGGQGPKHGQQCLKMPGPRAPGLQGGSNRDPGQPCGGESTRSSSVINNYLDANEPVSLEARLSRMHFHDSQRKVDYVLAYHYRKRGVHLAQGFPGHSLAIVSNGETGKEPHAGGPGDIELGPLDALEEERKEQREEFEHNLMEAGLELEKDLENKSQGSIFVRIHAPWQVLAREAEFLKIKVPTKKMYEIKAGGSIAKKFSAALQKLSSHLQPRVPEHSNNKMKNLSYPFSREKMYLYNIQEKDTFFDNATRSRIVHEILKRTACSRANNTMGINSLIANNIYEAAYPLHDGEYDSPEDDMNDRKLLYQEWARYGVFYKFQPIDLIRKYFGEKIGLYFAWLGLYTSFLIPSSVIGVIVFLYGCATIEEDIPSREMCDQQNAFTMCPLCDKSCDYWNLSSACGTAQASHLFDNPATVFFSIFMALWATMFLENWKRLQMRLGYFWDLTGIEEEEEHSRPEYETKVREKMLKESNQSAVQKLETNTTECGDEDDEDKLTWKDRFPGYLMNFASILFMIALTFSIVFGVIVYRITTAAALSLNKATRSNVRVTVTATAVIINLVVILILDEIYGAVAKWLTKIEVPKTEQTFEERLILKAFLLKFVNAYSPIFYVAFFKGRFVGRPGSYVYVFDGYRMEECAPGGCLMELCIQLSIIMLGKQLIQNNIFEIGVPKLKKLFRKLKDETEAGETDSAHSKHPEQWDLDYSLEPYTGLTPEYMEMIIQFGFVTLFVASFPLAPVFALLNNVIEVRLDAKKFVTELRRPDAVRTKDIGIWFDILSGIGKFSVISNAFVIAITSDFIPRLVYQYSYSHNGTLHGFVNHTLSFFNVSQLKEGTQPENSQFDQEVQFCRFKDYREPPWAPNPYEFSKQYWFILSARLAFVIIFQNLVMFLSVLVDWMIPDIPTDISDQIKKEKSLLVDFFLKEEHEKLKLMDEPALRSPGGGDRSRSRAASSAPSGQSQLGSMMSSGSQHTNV

[3] = target: T3, ANO2 (Anoctamin-2) (Homo sapiens, UniProt Q9NQ90); experiment: Inhibition of YFP-fused ANO2 (unknown origin) expressed in FRT cells after 20 mins by fluorescence quenching method relative to untreated control; assay type: cell-based; set-up: concentration or dose not given beside the values; conditions: FRT cells expressing YFP-fused ANO2
T3 sequence (Q9NQ90 whole entry): T2 sequence (Q9NQ90 whole entry)
Method in brief: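 FRT cells stably co-expressing YFP-H148Q/I152L/F46L and ANO1 or ANO2, seeded 2×10^4 per well and grown 48 h. After PBS washes, compound given for 20 min. At 2 s, 70 mM I⁻ solution containing 200 µM ATP added; fluorescence read every 0.4 s for 6 s. Inhibition taken from initial slope of quenching; mean ± S.E., n = 3.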

[4] = target: CFTR (cystic fibrosis transmembrane conductance regulator) (Homo sapiens, UniProt P13569); experiment: Inhibition of wild type human CFTR expressed in FRT cells assessed as reduction in forskolin-induced chloride current at 10 uM after 20 mins by electrophysiological assay; assay type: cell-based; conditions: FRT cells expressing wild type human CFTR
Chain of CFTR (cystic fibrosis transmembrane conductance regulator) (P13569 whole entry): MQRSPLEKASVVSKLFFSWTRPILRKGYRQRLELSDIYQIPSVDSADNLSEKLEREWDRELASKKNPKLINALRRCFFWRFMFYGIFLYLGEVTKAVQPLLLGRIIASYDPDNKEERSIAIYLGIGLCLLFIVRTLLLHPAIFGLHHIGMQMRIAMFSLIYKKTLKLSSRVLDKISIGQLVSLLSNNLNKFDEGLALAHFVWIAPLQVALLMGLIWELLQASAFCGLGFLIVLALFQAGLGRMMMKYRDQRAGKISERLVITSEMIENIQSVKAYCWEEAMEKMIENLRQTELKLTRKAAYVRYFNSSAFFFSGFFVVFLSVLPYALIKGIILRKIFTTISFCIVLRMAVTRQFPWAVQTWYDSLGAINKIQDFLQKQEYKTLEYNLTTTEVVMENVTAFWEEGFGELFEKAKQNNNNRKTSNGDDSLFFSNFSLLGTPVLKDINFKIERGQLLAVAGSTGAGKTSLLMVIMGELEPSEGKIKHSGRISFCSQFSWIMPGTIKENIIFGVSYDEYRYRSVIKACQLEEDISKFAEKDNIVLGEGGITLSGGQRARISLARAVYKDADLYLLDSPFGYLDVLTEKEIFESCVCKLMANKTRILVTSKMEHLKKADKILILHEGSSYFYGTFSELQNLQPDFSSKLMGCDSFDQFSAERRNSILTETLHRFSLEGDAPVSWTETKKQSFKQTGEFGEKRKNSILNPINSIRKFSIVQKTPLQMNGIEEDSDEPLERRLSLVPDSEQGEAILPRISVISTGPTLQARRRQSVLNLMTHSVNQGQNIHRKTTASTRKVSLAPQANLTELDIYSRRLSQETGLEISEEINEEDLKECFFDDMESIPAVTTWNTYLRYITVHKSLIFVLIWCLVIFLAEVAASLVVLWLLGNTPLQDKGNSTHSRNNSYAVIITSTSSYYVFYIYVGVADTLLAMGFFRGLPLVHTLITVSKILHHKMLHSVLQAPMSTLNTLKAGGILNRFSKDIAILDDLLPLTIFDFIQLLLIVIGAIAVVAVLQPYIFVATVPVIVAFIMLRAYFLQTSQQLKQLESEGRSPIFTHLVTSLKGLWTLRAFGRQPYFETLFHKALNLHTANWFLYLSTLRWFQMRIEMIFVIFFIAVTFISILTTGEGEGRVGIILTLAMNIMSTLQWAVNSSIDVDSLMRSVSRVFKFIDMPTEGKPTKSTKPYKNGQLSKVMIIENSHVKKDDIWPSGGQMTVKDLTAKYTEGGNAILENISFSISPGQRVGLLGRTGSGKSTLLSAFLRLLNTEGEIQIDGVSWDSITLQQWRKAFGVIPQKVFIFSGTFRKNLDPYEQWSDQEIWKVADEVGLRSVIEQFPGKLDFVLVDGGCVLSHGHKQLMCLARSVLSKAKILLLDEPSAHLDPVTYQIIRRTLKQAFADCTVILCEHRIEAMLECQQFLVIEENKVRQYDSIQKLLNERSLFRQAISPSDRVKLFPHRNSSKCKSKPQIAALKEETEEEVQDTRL
Method in brief: (§1)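 Ussing chamber, FRT monolayers expressing ANO1, ANO2 or human WT-CFTR. Basolateral side permeabilised with amphotericin B (250 µg/mL) in HCO3⁻-buffered solution, pH 7.4; apical side half-Cl⁻ (65 mM NaCl replaced by gluconate). Run at 37 °C under 95% O2/5% CO2. Compound applied apically for 20 min, then ANO1/2 activated with 100 µM ATP or CFTR with 20 µM forskolin. Apical current recorded; n = 3–6.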

[5] = Half life in rat plasma at 5 uM by LC-MS/MS analysis; assay type: ADME, cell-free
Method in brief: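 Compound at 5 µM final in rat plasma, shaken at 37 °C and sampled at 0, 30, 60, 120 and 240 min. Reaction stopped with three volumes of ice-cold acetonitrile and protein spun out. Supernatant analysed by LC-MS/MS on a C18 column with formic acid/water–ACN mobile phase. Percent parent remaining taken from peak areas; n = 3.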

[6] = target: T4, Anoctamin-1 (Homo sapiens) (UniProt Q5XXA6); experiment: Inhibition of ANO1 (unknown origin) expressed in FRT cells assessed as reduction in ATP-induced chloride current after 20 mins by electrophysiological assay; assay type: cell-based
T4 sequence (whole entry): T1 sequence (Q5XXA6 whole entry)

[7] = target: Cystic fibrosis transmembrane conductance regulator (Homo sapiens, UniProt P13569); experiment: Inhibition of wild type human CFTR expressed in FRT cells assessed as reduction in forskolin-induced chloride current at 30 to 100 uM after 20 mins by electrophysiological assay; assay type: cell-based; method in brief: as §1
Chain of Cystic fibrosis transmembrane conductance regulator (P13569 whole entry): as above

[8] = species: Homo sapiens; experiment: Selectivity for ANO1 (unknown origin) over ANO2 (unknown origin)
[9] = species: Homo sapiens; experiment: Selectivity for ANO1 (unknown origin) over wild type human CFTR
[10] = tested on: PC-3; experiment: Cytotoxicity against human PC3 cells assessed as reduction in cell viability after 48 hrs by MTS assay; assay type: functional, cell-based
Method in brief: (§2)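 PC3, MCF7 and BxPC3 cells grown in RPMI1640 with 10% FBS, plated and held 24 h in 2% FBS medium. At about 20% confluency, compound added at 0.01–30 µM for 48 h, with medium and compound replaced every 24 h. MTS reagent applied for 1 h and formazan absorbance read at 490 nm; mean ± S.E., n = 3.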

[11] = tested on: MCF7; experiment: Cytotoxicity against human MCF7 cells assessed as reduction in cell viability after 48 hrs by MTS assay; assay type: functional, cell-based; method in brief: as §2
[12] = tested on: BXPC-3; experiment: Cytotoxicity against human BxPC3 cells assessed as reduction in cell viability after 48 hrs by MTS assay; assay type: functional, cell-based; method in brief: as §2
[13] = tested on: PC-3; experiment: Inhibition of ANO1 protein expression level in human PC3 cells at 3 to 10 uM after 24 hrs by Western blot analysis; assay type: functional, cell-based
Method in brief: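 PC3 cells exposed to compound for 24 h and lysed in NP-40/deoxycholate buffer with protease and phosphatase inhibitors. Lysate cleared at 15000 g, resolved on 4–12% Tris-glycine gel and transferred to PVDF. Blocked in 4% milk/TBST, probed with anti-ANO1 (1:500) then anti-rabbit secondary (1:2000), and detected by ECL.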

[14] = tested on: PC-3; experiment: Cytotoxicity against human PC3 cells assessed as reduction in cell viability at 10 uM after 48 hrs by MTS assay; assay type: functional, cell-based; method in brief: as §2
[15] = tested on: MCF7; experiment: Cytotoxicity against human MCF7 cells assessed as reduction in cell viability at 10 uM after 48 hrs by MTS assay; assay type: functional, cell-based; method in brief: as §2
[16] = tested on: BXPC-3; experiment: Cytotoxicity against human BxPC3 cells assessed as reduction in cell viability at 10 uM after 48 hrs by MTS assay; assay type: functional, cell-based; method in brief: as §2

Row | Structure (SMILES) | IC50 ([1]; read-out: IC50) [µM] | IC50 ([2]; read-out: IC50) [µM] | IC50 [2] | inhibition at 20 min [3] [%] | further results
1 | Cc1cc(Cl)ccc1OCc1nnc(-c2ccccc2C(F)(F)F)o1 | > 100 | > 100 | – | – | –
2 | Cc1cc(Cl)ccc1OCc1nnc(-c2ccco2)o1 | – | > 100 | – | – | –
3 | COc1cccc(/C=N/NC(=O)COc2ccc(Cl)cc2C)c1 | > 100 | – | Not Active | < 20 | –
4 | Cc1cc(Cl)ccc1OCc1nnc(-c2cccc(F)c2)o1 | > 100 | > 100 | – | – | –
5 | COc1cccc(-c2nnc(COc3ccc(Cl)cc3C)o2)c1 | > 100 | > 100 | – | – | –
6 | Cc1cc(Cl)ccc1OCC(=O)N/N=C/c1ccccn1 | – | > 100 | – | – | –
7 | O=C(O)c1ccc(/C=C2/SC(=S)N(c3cccc(C(F)(F)F)c3)C2=O)cc1 | – | – | – | – | inhibition at 20 min, 10 µM [4]: 100%
8 | COc1ccccc1/C=N/NC(=O)COc1ccc(Cl)cc1C | – | – | – | – | half-life at 5 µM [5]: 0.533 h
9 | COc1ccccc1/C=N/NC(=O)c1cc2cc(Cl)ccc2o1 | > 100 | > 100 | – | – | –
10 | Cc1cc(Cl)ccc1OC(C)C(=O)N/N=C/c1ccccc1OC(F)(F)F (configuration not stated) | > 100 | – | Not Active | – | –
11 | Cc1cc(Cl)ccc1OC(F)(F)C(=O)N/N=C/c1ccccc1OC(F)(F)F | > 100 | > 100 | – | – | –
12 | COc1ccccc1CNNC(=O)COc1ccc(Cl)cc1C | – | > 100 | – | – | –
13 | Cc1cc(Cl)ccc1OCC(=O)N/N=C/c1ccccc1C(F)(F)F | – | – | Not Active | < 20 | –
14 | Cc1cc(Cl)ccc1OCC(=O)N/N=C/c1ccccc1OC(F)(F)F | – | – | Not Active | < 20 | inhibition [6]: Dose-dependent effect; inhibition (INH) [7]: Not Active; Selectivity ratio [8]: > 1000; Selectivity ratio [9]: > 1000; Activity [10]: Dose-dependent effect; Activity [11]: Dose-dependent effect; Activity [12]: Dose-dependent effect; inhibition [13]: Active; half-life at 5 µM [5]: 1.73 h
15 | Cc1cc(Cl)ccc1OCC(=O)N/N=C/c1cccc(OC(F)(F)F)c1 | > 100 | – | Not Active | < 20 | Activity [14]: inactive; Activity [15]: inactive; Activity [16]: inactive

Continued, in another order:

Row | IC50 ([1]; read-out: IC50) [µM] | IC50 ([2]; read-out: IC50) [µM] | IC50 [2] | inhibition at 20 min [3] [%] | Structure (SMILES) | further results
16 | – | > 100 | – | – | C/C(=N\NC(=O)COc1ccc(Cl)cc1C)c1ccccc1OC(F)(F)F | –
17 | – | > 100 | – | – | Cc1cc(Cl)ccc1OC(C)(C)C(=O)N/N=C/c1ccccc1OC(F)(F)F | IC50 [1]: Not Active
18 | > 100 | – | Not Active | < 20 | Cc1cc(Cl)ccc1OCc1nnc(-c2cccc(OC(F)(F)F)c2)o1 | –
19 | 0.89 | – | Not Active | < 20 | Cc1cc(Cl)ccc1OCC(=O)N/N=C/c1ccccc1F | –
20 | > 100 | – | Not Active | < 20 | Cc1cc(Cl)ccc1OCc1nnc(-c2ccccn2)o1 | –
21 | > 100 | > 100 | – | – | COc1ccccc1-c1nnc(-c2cc3cc(Cl)ccc3o2)o1 | –
22 | > 100 | – | Not Active | < 20 | Cc1cc(Cl)ccc1OCc1nnc(-c2ccccc2OC(F)(F)F)o1 | –
23 | – | – | Not Active | < 20 | Cc1cc(Cl)ccc1OCC(=O)N/N=C/c1ccco1 | –
24 | > 100 | – | Not Active | < 20 | Cc1cc(Cl)ccc1OCC(=O)N/N=C/c1cccc(F)c1 | –
25 | – | > 100 | – | – | Cc1cc(Cl)ccc1OCc1nnc(-c2ccccc2F)o1 | –
